{"data": "Results collected from several papers", "target": "Serine/threonine-protein kinase Nek2 (NEK2, Homo sapiens, UniProt P51955)", "One construct used (P51955 1-445)": "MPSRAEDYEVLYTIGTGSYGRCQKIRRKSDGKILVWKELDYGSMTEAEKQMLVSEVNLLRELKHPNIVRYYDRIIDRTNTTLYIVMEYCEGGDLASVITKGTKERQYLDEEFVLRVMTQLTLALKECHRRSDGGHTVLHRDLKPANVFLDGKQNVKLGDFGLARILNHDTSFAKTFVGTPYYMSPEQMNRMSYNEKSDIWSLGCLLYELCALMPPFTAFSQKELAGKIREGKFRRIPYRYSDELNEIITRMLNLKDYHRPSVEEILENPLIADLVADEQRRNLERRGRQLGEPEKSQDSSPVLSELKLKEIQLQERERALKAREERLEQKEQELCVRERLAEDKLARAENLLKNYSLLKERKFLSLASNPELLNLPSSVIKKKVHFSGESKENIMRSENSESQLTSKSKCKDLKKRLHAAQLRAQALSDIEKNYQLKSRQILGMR", "note": "Each line is one published result; the experiments were not run side by side."}
{"Compound": "NS(=O)(=O)c1cc(NC(=O)C2(c3ccccc3Cl)CC2)ccc1Oc1cccc(Cl)c1", "read-out": "cell-free assay", "technique": "competition with immobilised ligand", "concentration": "1 µM", "remaining binding [%]": 86}
{"Compound": "FC(F)(F)Oc1cccc(-c2cnc3ccc(-c4ccncc4)nn23)c1", "read-out": "cell-free assay", "technique": "competition with immobilised ligand", "concentration": "5 µM", "remaining binding [%]": 74}
{"Compound": "O=C(c1ccc(Nc2ncc(Cl)c(-c3ccc(Cl)s3)n2)cc1)N1CCC(N2CCCC2)CC1", "read-out": "binding", "technique": "competition with immobilised ligand", "concentration": "1 µM", "remaining binding [%]": 65}
{"Compound": "COc1ccnn2ncc(-c3ccnc(N(C)C)n3)c12", "read-out": "binding", "concentration": "1 µM", "remaining binding [%]": 92}
{"Compound": "COc1ncc2cc3ccccc3nc2c1C#N", "read-out": "cell-free assay", "technique": "competition with immobilised ligand", "concentration": "5 µM", "remaining binding [%]": 85}
{"Compound": "O=C(Nc1c[nH]nc1C(=O)NC1CCNCC1)c1cc(F)cc(F)c1", "read-out": "binding", "technique": "competition with immobilised ligand", "concentration": "1 µM", "remaining binding [%]": 93}
{"Compound": "O=C(c1ccc(Nc2nccc(-c3cc4ccccc4s3)n2)cc1)N1CCC(N2CCCC2)CC1", "read-out": "binding", "technique": "competition with immobilised ligand", "concentration": "1 µM", "remaining binding [%]": 95}
{"Compound": "COc1cnc(Nc2cccc(S(N)(=O)=O)c2)nc1N1CCN(c2ccccc2)CC1", "read-out": "binding", "technique": "competition with immobilised ligand", "concentration": "1 µM", "remaining binding [%]": 97}
{"Compound": "C[C@@H](c1ccc(-n2cnc3c(N)ncnc32)cc1)N1CCc2nn(C)c(Cc3ccccc3)c2C1=O", "read-out": "binding", "technique": "competition with immobilised ligand", "concentration": "0.1 µM", "remaining binding [%]": 89}
{"Compound": "C[C@H](c1ccnc(Nc2nc3ccc(-c4cc(N(C)C)ncn4)cc3[nH]2)c1)N1CCN(C(=O)CC(F)(F)F)CC1", "read-out": "cell-free assay", "technique": "competition with immobilised ligand", "concentration": "0.1 µM", "remaining binding [%]": 100}
{"Compound": "CN(C)c1nccc(-c2cnc3ncccn23)n1", "read-out": "binding", "concentration": "1 µM", "remaining binding [%]": 93}
{"Compound": "Nc1ncc2c(n1)-c1c([nH]c3ccc(C#CC4CC4)cc13)CCCC2", "read-out": "binding", "technique": "competition with immobilised ligand", "concentration": "1 µM", "remaining binding [%]": 87}
{"Compound": "CNC(=O)Nc1ccc2c(c1)[C@@]1(CC2)OC(=O)N(CC(=O)N(Cc2ccc(F)cc2)[C@@H](C)C(F)(F)F)C1=O", "read-out": "cell-free assay", "technique": "competition with immobilised ligand", "concentration": "1 µM", "remaining binding [%]": 100}
{"Compound": "O=C(NCCCN1CCOCC1)c1ccc(Nc2ncc(Cl)c(-c3ccc(Cl)s3)n2)cc1", "read-out": "binding", "technique": "competition with immobilised ligand", "concentration": "1 µM", "remaining binding [%]": 75}
{"Compound": "Cn1nc(C(F)(F)F)cc1-c1cnc(N2CCc3cc(S(=O)(=O)Nc4c(F)cc(Cl)cc4F)cc(N4CCCC4=O)c32)nc1", "read-out": "cell-free assay", "technique": "competition with immobilised ligand", "concentration": "1 µM", "remaining binding [%]": 100}
{"Compound": "N[C@H]1CCN(c2nccc(-c3cnn4ncccc34)n2)C1", "read-out": "binding", "concentration": "1 µM", "remaining binding [%]": 100}
{"Compound": "CCCCN(CCCC)C(=O)CN1C[C@@H](c2cc(OC)c3c(c2)OCO3)[C@H](C(=O)O)[C@H]1CC(C)(C)CCC", "read-out": "cell-free assay", "technique": "competition with immobilised ligand", "concentration": "1 µM", "remaining binding [%]": 98.7}
{"Compound": "C[C@H]1CCN(c2nccc(-c3cnn4ncccc34)n2)C1", "read-out": "binding", "concentration": "1 µM", "remaining binding [%]": 90}
{"Compound": "Cn1cc(Cl)c2c(Oc3c(F)cc(Nc4cc(Cl)nc(N)n4)cc3F)ccnc21", "read-out": "cell-free assay", "technique": "competition with immobilised ligand", "concentration": "0.1 µM", "remaining binding [%]": 100}
{"Compound": "CN(C)c1nccc(-c2cnn3ncccc23)n1", "read-out": "binding", "concentration": "1 µM", "remaining binding [%]": 100}
